From ChEMBL document CHEMBL2321837, “Discovery of novel inhibitors targeting the Mycobacterium tuberculosis O-acetylserine sulfhydrylase (CysK1) using virtual high-throughput screening” (Bioorg Med Chem Lett, 2013)
Values after ≈ are worked out from the molar mass of the structure shown.

Tests used:
[1] = system: Mycobacterium tuberculosis; experiment: Antimycobacterial activity against Mycobacterium tuberculosis H37Rv ATCC 27294 assessed as growth inhibition by NCCLS agar dilution method; type: functional
Summary of the method: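 M. tuberculosis H37Rv (ATCC27294) agar dilution, compounds 50 to 0.78 µg/mL in duplicates. MIC taken as lowest concentration completely inhibiting growth; isoniazid and ethambutol as reference compounds.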

[2] = Cytotoxicity against HEK293T cells assessed as growth inhibition at 25 uM by MTT assay relative to control; type: cell-based, HEK-293T; settings: human, read-out: GI
[3] = Cytotoxicity against HEK293T cells assessed as growth inhibition at 50 uM by MTT assay relative to control; type: cell-based, HEK-293T; settings: human, read-out: GI
[4] = target: O-acetylserine sulfhydrylase (Mycobacterium tuberculosis) (UniProt P9WP55); experiment: Inhibition of Mycobacterium tuberculosis CysK1 using O-acetyl-L-serine as substrate assessed as L-cycteine formation at 100 uM after 5 mins by spectrophotometric analysis relative to control
Summary of the method: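 Single-point screen of compounds at 100 µM. Assay mix (MOPS pH 7.0, O-acetyl-L-serine, CysK1) was preincubated 5 min at room temperature, then started with 1 mM sodium sulphide for 20 min. It was stopped with trichloroacetic acid (final 16.6%), then acid-ninhydrin reagent was added and heated at 96 °C for 10 min. After 1:1 ethanol dilution, OD was read at 560 nm; triplicates. Controls were DFSI tetrapeptide (100 µM, 100% inhibition) and no inhibitor (0%).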

[5] = target: T1, O-acetylserine sulfhydrylase (Mycobacterium tuberculosis, UniProt P9WP55); experiment: Inhibition of Mycobacterium tuberculosis CysK1 using O-acetyl-L-serine as substrate assessed as L-cycteine formation after 5 mins by spectrophotometric analysis
Summary of the method: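 Dose–response: serial 1:3 dilutions prepared in 50% DMSO (final DMSO 5%). Final mix was 100 mM MOPS pH 7.0, 2 mM O-acetyl-L-serine, […] CysK1, preincubated 5 min at room temperature. The reaction was started with sodium sulphide (final 1 mM). Aliquots taken at time intervals were assayed for L-cysteine by acid-ninhydrin. Specific activity vs concentration was fitted to a sigmoid for IC50.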

[6] = target: T1, O-acetylserine sulfhydrylase; experiment: Competitive inhibition of Mycobacterium tuberculosis CysK1
Summary of the method: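 Purified CysK1 preincubated 5 min at room temperature with 1:3 serial compound dilutions in 100 mM MOPS pH 7.0 and 2 mM O-acetyl-L-serine, 5% DMSO final. Reaction started with sodium sulphide (1 mM final); aliquots were taken at time intervals. L-cysteine was measured by acid-ninhydrin (96 °C, 10 min) at 560 nm. IC50 came from sigmoid fits of specific activity.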

| SMILES | MIC [1] | inhibition at 25 µM [2] | inhibition at 50 µM [3] | inhibition [4] | IC50 [5] | Ki [6] |
| --- | --- | --- | --- | --- | --- | --- |
| CC[C@@H](CO)NCCN[C@@H](CC)CO [ETHAMBUTOL] | 4.71 µM (≈ 0.962 µg/mL) |  |  |  |  |  |
| CN(C)c1ccc(C2NC(=O)N=C3C2C(=O)N=C2SC([N+](=O)[O-])=CN23)cc1 (stereo not drawn) | 32.4 µM (≈ 12.5 µg/mL) | 0% | 4.9% | 92.7% |  |  |
| CN(C)c1ccc(C2NC(=S)N=C3C2C(=O)N=C2SC([N+](=O)[O-])=CN23)cc1 (stereo not drawn) | 15.5 µM (≈ 6.24 µg/mL) | 8% | 26.8% | 100% |  |  |
| O=C1N=C2SC([N+](=O)[O-])=CN2C2=NC(=S)NC(c3cccc(Br)c3)C12 (stereo not drawn) | 7.1 µM (≈ 3.11 µg/mL) | 6% | 13.5% | 39.9% |  |  |
| NNC(=O)c1ccncc1 [ISONIAZID] | 0.72 µM (≈ 0.0987 µg/mL) |  |  |  |  |  |
| CC[C@H](C)[C@H](NC(=O)[C@H](CO)NC(=O)[C@H](Cc1ccccc1)NC(=O)[C@@H](N)CC(=O)O)C(=O)O |  |  |  |  | 7.4 µM | 5 µM |
| O=C1N=C2C(C(=O)N=C3SC([N+](=O)[O-])=CN32)C(c2ccc([N+](=O)[O-])cc2)N1 (stereo not drawn) | 129 µM (≈ 50 µg/mL) | 2.6% | 9.4% | 54.7% |  |  |
| Cc1ccc(C2NC(=S)N=C3C2C(=O)N=C2SC([N+](=O)[O-])=CN23)cc1 (stereo not drawn) | 67 µM (≈ 25 µg/mL) | 0% | 14.7% | 106% |  |  |
| O=C1N=C2C(C(=O)N=C3SC([N+](=O)[O-])=CN32)C(c2ccc(Br)cc2)N1 (stereo not drawn) | 29.6 µM (≈ 12.5 µg/mL) | 6.1% | 11.2% | 89.1% |  |  |
| Cc1ccccc1C1NC(=O)N=C2C1C(=O)N=C1SC([N+](=O)[O-])=CN12 (stereo not drawn) | 70 µM (≈ 25 µg/mL) | 6% | 20.4% | 103% |  |  |
| COc1ccc(C2NC(=O)N=C3C2C(=O)N=C2SC([N+](=O)[O-])=CN23)cc1 (stereo not drawn) | 134 µM (≈ 50 µg/mL) | 0% | 7.3% | 93.9% |  |  |
| O=C1N=C2C(C(=O)N=C3SC([N+](=O)[O-])=CN32)C(c2c(Cl)cccc2Cl)N1 (stereo not drawn) | 121 µM (≈ 50 µg/mL) | 0% | 0% | 57.8% |  |  |
| O=C1N=C2C(C(=O)N=C3SC([N+](=O)[O-])=CN32)C(c2ccc(Cl)cc2)N1 (stereo not drawn) | 66.2 µM (≈ 25 µg/mL) | 0% | 0% | 80% |  |  |
| O=C1N=C2C(C(=O)N=C3SC([N+](=O)[O-])=CN32)C(c2ccccc2C(F)(F)F)N1 (stereo not drawn) | 7.6 µM (≈ 3.13 µg/mL) | 5.7% | 13.1% | 13.8% | 17.7 µM |  |
| O=C1N=C2SC([N+](=O)[O-])=CN2C2=NC(=S)NC(c3ccc(Cl)cc3)C12 (stereo not drawn) | 15.9 µM (≈ 6.26 µg/mL) | 7.4% | 14.6% | 102% |  |  |
| O=C1N=C2SC([N+](=O)[O-])=CN2C2=NC(=S)NC(c3c(Cl)cccc3Cl)C12 (stereo not drawn) | 58.4 µM (≈ 25 µg/mL) | 21.3% | 30.7% | 113% |  |  |
| O=C1N=C2SC([N+](=O)[O-])=CN2C2=NC(=S)NC(c3ccccc3[N+](=O)[O-])C12 (stereo not drawn) | 30.9 µM (≈ 12.5 µg/mL) | 1% | 8.7% | 11.3% | 30.3 µM |  |

| SMILES | MIC [1] | inhibition at 25 µM [2] | inhibition at 50 µM [3] | inhibition [4] | IC50 [5] | Ki [6] |
| --- | --- | --- | --- | --- | --- | --- |
| O=C1N=C2C(C(=O)N=C3SC([N+](=O)[O-])=CN32)C(c2ccccc2[N+](=O)[O-])N1 (stereo not drawn) | 129 µM (≈ 50 µg/mL) | 0% | 0% | 93% |  |  |
| O=C1N=C2SC([N+](=O)[O-])=CN2C2=NC(=S)NC(c3ccc([N+](=O)[O-])cc3)C12 (stereo not drawn) | 61.8 µM (≈ 25 µg/mL) | 1.64% | 6.6% | 70.6% |  |  |
| COc1cc(C2NC(=S)N=C3C2C(=O)N=C2SC([N+](=O)[O-])=CN23)ccc1O (stereo not drawn) | 123 µM (≈ 50 µg/mL) | 0% | 1.35% | 89.2% |  |  |
| O=C1N=C2SC([N+](=O)[O-])=CN2C2=NC(=S)NC(c3ccccc3C(F)(F)F)C12 (stereo not drawn) | 7.3 µM (≈ 3.12 µg/mL) | 27.7% | 52.2% | 89.4% |  |  |
| O=C1N=C2C(C(=O)N=C3SC([N+](=O)[O-])=CN32)C(c2cccc(Br)c2)N1 (stereo not drawn) | 14.8 µM (≈ 6.25 µg/mL) | 0% | 2.8% | 60.1% |  |  |
| O=C1N=C2C(C(=O)N=C3SC([N+](=O)[O-])=CN32)C(c2ccccc2)N1 (stereo not drawn) | > 146 µM | 1.6% | 3.8% | 84.1% |  |  |
| O=C1N=C2SC([N+](=O)[O-])=CN2C2=NC(=S)NC(c3ccccc3)C12 (stereo not drawn) | 69.6 µM (≈ 25 µg/mL) | 0% | 25.3% | 90.4% |  |  |
| O=C1N=C2C(C(=O)N=C3SC([N+](=O)[O-])=CN32)C(c2ccccc2O)N1 (stereo not drawn) | 69.6 µM (≈ 25 µg/mL) | 0% | 0% | 107% |  |  |
| COc1ccc(C2NC(=S)N=C3C2C(=O)N=C2SC([N+](=O)[O-])=CN23)cc1 (stereo not drawn) | 32.1 µM (≈ 12.5 µg/mL) | 0.2% | 14.6% | 9.1% | 22.7 µM |  |
| COc1cc(C2NC(=O)N=C3C2C(=O)N=C2SC([N+](=O)[O-])=CN23)ccc1O (stereo not drawn) | 128 µM (≈ 50 µg/mL) | 0% | 0% | 90.5% |  |  |
| O=C1N=C2C(C(=O)N=C3SC([N+](=O)[O-])=CN32)C(c2ccc(F)cc2)N1 (stereo not drawn) | 17.3 µM (≈ 6.25 µg/mL) | 5.4% | 10.7% | 100% |  |  |
| Cc1ccc(C2NC(=O)N=C3C2C(=O)N=C2SC([N+](=O)[O-])=CN23)cc1 (stereo not drawn) | 70 µM (≈ 25 µg/mL) | 0% | 0% | 57.7% |  |  |
| O=C1N=C2SC([N+](=O)[O-])=CN2C2=NC(=S)NC(c3ccc(Br)cc3)C12 (stereo not drawn) | 28.5 µM (≈ 12.5 µg/mL) | 2.5% | 6.5% | 65.6% |  |  |
| Cc1ccccc1C1NC(=S)N=C2C1C(=O)N=C1SC([N+](=O)[O-])=CN12 (stereo not drawn) | 33.5 µM (≈ 12.5 µg/mL) | 3.6% | 18.8% | 15.9% | 17.7 µM |  |
| O=C1N=C2SC([N+](=O)[O-])=CN2C2=NC(=S)NC(c3ccccc3O)C12 (stereo not drawn) | 33.3 µM (≈ 12.5 µg/mL) | 0.1% | 12% | 68.8% |  |  |
| O=C1N=C2SC([N+](=O)[O-])=CN2C2=NC(=S)NC(c3ccc(F)cc3)C12 (stereo not drawn) | 16.6 µM (≈ 6.26 µg/mL) | 30.6% | 43.4% | 60% |  |  |
